Key:
[1] = Retention time of the compound; assay type: physicochemical
[2] = molecular target: T1, Fatty-acid amide hydrolase 1 (Rattus norvegicus, UniProt P97612); experiment: Inhibition of recombinant rat FAAH preincubated for 3 hrs
T1 sequence (P97612 whole entry): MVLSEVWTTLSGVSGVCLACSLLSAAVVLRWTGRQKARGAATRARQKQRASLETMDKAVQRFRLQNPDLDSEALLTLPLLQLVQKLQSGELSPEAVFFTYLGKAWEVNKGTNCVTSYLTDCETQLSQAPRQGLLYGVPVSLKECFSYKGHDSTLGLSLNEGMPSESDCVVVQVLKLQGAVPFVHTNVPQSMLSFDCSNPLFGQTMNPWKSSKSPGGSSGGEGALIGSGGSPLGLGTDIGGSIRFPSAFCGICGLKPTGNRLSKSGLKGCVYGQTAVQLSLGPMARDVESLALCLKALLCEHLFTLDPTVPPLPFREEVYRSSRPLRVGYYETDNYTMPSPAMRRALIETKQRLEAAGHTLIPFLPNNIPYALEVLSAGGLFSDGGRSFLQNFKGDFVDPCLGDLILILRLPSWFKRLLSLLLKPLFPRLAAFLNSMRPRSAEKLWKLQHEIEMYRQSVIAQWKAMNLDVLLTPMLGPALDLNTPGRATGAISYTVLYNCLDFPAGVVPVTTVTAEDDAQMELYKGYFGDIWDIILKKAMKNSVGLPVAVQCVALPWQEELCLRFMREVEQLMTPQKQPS
Method in brief: (§1)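 Recombinant FAAH (rFAAH) was preincubated with the inhibitor for 3 h before activity was measured. Results are reported as an apparent Ki in nM.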

[3] = molecular target: T1, Fatty-acid amide hydrolase 1; experiment: Irreversible inhibition of recombinant rat FAAH preincubated for 3 hrs; method in brief: as §1

Structure (SMILES) | Retention_time [1] | Ki [2] | Ki [3]
N#Cc1cnn(C(=O)NCc2ccc(-c3ccccc3)cc2)c1 | 3.897 min |  | 
O=C(N1CCCCC1)n1cccn1 | 3.484 min | 750 nM | 
Cc1cnn(C(=O)N2CCCCC2)c1 | 3.933 min | > 1000 nM | 
Cc1cnn(C(=O)N2CCN(C(=O)OC(C)(C)C)CC2)c1 | 3.784 min | 850 nM | 
CC(C)(C)OC(=O)N1CCCN(C(=O)n2cccn2)CC1 | 3.518 min |  | 
Cc1cnn(C(=O)N2CCN(Cc3ccccc3)CC2)c1 | 4.201 min | 250 nM | 
O=C(N1CCN(Cc2ccc3ccccc3c2)CC1)n1cccn1 | 3.791 min |  | 9.8 nM
O=C(N1CCN(Cc2ccc3ccccc3c2)CC1)n1cc(I)cn1 | 3.844 min |  | 0.29 nM
COC(=O)c1cnn(C(=O)N2CCN(Cc3ccc4ccccc4c3)CC2)c1 | 3.999 min |  | 0.36 nM
N#Cc1cnn(C(=O)N2CCN(Cc3ccc(OCc4ccccc4)cc3)CC2)c1 | 3.787 min | 0.16 nM | 
N#Cc1cnn(C(=O)N2CCN(Cc3ccc(Oc4ccccc4)cc3)CC2)c1 | 3.927 min |  | 0.1 nM
N#Cc1cnn(C(=O)N2CCN(Cc3ccc(-c4ccccc4)cc3)CC2)c1 | 3.877 min | 0.19 nM | 
N#Cc1cnn(C(=O)NCCCCc2ccccc2)c1 | 3.746 min | 42 nM | 
N#Cc1cnn(C(=O)OCCCCc2ccccc2)c1 | 3.762 min | 210 nM | 
O=C(CCCCCc1ccccc1)n1cccn1 | 4.199 min | > 5000 nM | 
Cc1cnn(C(=O)CCCCCc2ccccc2)c1 | 4.2 min | > 5000 nM | 
O=C(OCCCc1ccccc1)n1cccn1 | 3.669 min |  | 
O=C(NCCCCCc1ccccc1)n1cccn1 | 4.011 min |  | 
Cc1cnn(C(=O)NCCCCCc2ccccc2)c1 | 4.178 min |  | 
N#Cc1cnn(C(=O)NCCCCCc2ccccc2)c1 | 4.125 min |  | 

Structure (SMILES) | Retention_time [1] | Ki [2] | Ki [3]
O=C(OCCCCCc1ccccc1)n1cccn1 | 4.159 min |  | 
N#Cc1cnn(C(=O)OCCCCCc2ccccc2)c1 | 4.274 min |  | 
O=C(NCc1ccc2ccccc2c1)n1cccn1 | 4.106 min |  | 
Cc1cnn(C(=O)NCc2ccc3ccccc3c2)c1 | 4.243 min |  | 
N#Cc1cnn(C(=O)NCc2ccc3ccccc3c2)c1 | 4.14 min |  | 
O=C(OCc1ccc2ccccc2c1)n1cccn1 | 4.008 min |  | 
Cc1cnn(C(=O)OCc2ccc3ccccc3c2)c1 | 3.998 min |  | 
N#Cc1cnn(C(=O)OCc2ccc3ccccc3c2)c1 | 3.689 min |  | 
N#Cc1cnn(C(=O)Cc2ccc3ccccc3c2)c1 | 3.906 min |  | 
Cc1cnn(C(=O)NCc2ccc(-c3ccccc3)cc2)c1 | 3.907 min |  | 
O=C(OCc1ccc(-c2ccccc2)cc1)n1cccn1 | 3.999 min |  | 
Cc1cnn(C(=O)Cc2ccc(-c3ccccc3)cc2)c1 | 3.467 min |  | 
N#Cc1cnn(C(=O)Cc2ccc(-c3ccccc3)cc2)c1 | 3.977 min |  | 
O=C(NCc1ccc(Oc2ccccc2)cc1)n1cccn1 | 3.987 min |  | 
N#Cc1cnn(C(=O)NCc2ccc(OCc3ccccc3)cc2)c1 | 3.877 min |  | 
Cc1cnn(C(=O)OCc2ccc(OCc3ccccc3)cc2)c1 | 3.91 min |  | 
O=C(Oc1ccc2ccccc2c1)n1cccn1 | 3.96 min |  | 
Cc1ccc(CNC(=O)n2cc(C)cn2)cc1 | 4.11 min |  | 
Cc1ccc(COC(=O)n2cc(C)cn2)cc1 | 4.122 min |  | 

Other lines, results leading:

Retention_time [1] | Ki [2] | Ki [3] | Structure (SMILES)
3.824 min | 80 nM |  | N#Cc1cnn(C(=O)N2CCCCC2)c1
3.92 min | 340 nM |  | CC(C)(C)OC(=O)N1CCN(C(=O)n2cccn2)CC1
3.946 min | 55 nM |  | CC(C)(C)OC(=O)N1CCN(C(=O)n2cc(C#N)cn2)CC1
3.959 min |  |  | Cc1cnn(C(=O)N2CCCN(C(=O)OC(C)(C)C)CC2)c1
3.792 min |  |  | CC(C)(C)OC(=O)N1CCCN(C(=O)n2cc(C#N)cn2)CC1
3.884 min |  |  | CN(CCN(C)C(=O)n1cccn1)C(=O)OC(C)(C)C
3.969 min |  |  | Cc1cnn(C(=O)N(C)CCN(C)C(=O)OC(C)(C)C)c1
3.791 min |  |  | CN(CCN(C)C(=O)n1cc(C#N)cn1)C(=O)OC(C)(C)C
3.894 min | 180 nM |  | O=C(N1CCN(Cc2ccccc2)CC1)n1cccn1
3.899 min | 75 nM |  | N#Cc1cnn(C(=O)N2CCN(Cc3ccccc3)CC2)c1
3.896 min |  | 130 nM | Cc1cnn(C(=O)N2CCN(Cc3ccc4ccccc4c3)CC2)c1
3.915 min |  | 0.16 nM | N#Cc1cnn(C(=O)N2CCN(Cc3ccc4ccccc4c3)CC2)c1
3.989 min |  | 0.47 nM | O=C(N1CCN(Cc2ccc3ccccc3c2)CC1)n1cc(Br)cn1
3.897 min | 12 nM |  | O=C(N1CCN(Cc2ccc(-c3ccccc3)cc2)CC1)n1cccn1
3.899 min | 170 nM |  | Cc1cnn(C(=O)N2CCN(Cc3ccc(-c4ccccc4)cc3)CC2)c1
3.929 min | 10 nM |  | O=C(N1CCN(Cc2ccc(OCc3ccccc3)cc2)CC1)n1cccn1
3.899 min | 100 nM |  | Cc1cnn(C(=O)N2CCN(Cc3ccc(OCc4ccccc4)cc3)CC2)c1
3.893 min |  | 9.2 nM | O=C(N1CCN(Cc2ccc(Oc3ccccc3)cc2)CC1)n1cccn1
3.987 min |  | 210 nM | Cc1cnn(C(=O)N2CCN(Cc3ccc(Oc4ccccc4)cc3)CC2)c1

Retention_time [1] | Ki [2] | Ki [3] | Structure (SMILES)
3.955 min | 290 nM |  | O=C(NCCCCc1ccccc1)n1cccn1
3.713 min | 550 nM |  | Cc1cnn(C(=O)NCCCCc2ccccc2)c1
3.779 min | 710 nM |  | O=C(OCCCCc1ccccc1)n1cccn1
3.988 min | > 5000 nM |  | Cc1cnn(C(=O)OCCCCc2ccccc2)c1
3.998 min | > 5000 nM |  | N#Cc1cnn(C(=O)CCCCCc2ccccc2)c1
3.989 min |  |  | O=C(NCCCc1ccccc1)n1cccn1
3.616 min |  |  | Cc1cnn(C(=O)NCCCc2ccccc2)c1
3.915 min |  |  | N#Cc1cnn(C(=O)NCCCc2ccccc2)c1
3.69 min |  |  | Cc1cnn(C(=O)OCCCc2ccccc2)c1
3.927 min |  |  | N#Cc1cnn(C(=O)OCCCc2ccccc2)c1
3.977 min |  |  | O=C(CCCCc1ccccc1)n1cccn1
3.687 min |  |  | Cc1cnn(C(=O)CCCCc2ccccc2)c1
3.702 min |  |  | N#Cc1cnn(C(=O)CCCCc2ccccc2)c1
4.104 min |  |  | Cc1cnn(C(=O)OCCCCCc2ccccc2)c1
3.788 min |  |  | O=C(Cc1ccc2ccccc2c1)n1cccn1
3.992 min |  |  | Cc1cnn(C(=O)Cc2ccc3ccccc3c2)c1
3.944 min |  |  | O=C(NCc1ccc(-c2ccccc2)cc1)n1cccn1
4.102 min |  |  | Cc1cnn(C(=O)OCc2ccc(-c3ccccc3)cc2)c1
4.103 min |  |  | N#Cc1cnn(C(=O)OCc2ccc(-c3ccccc3)cc2)c1

Retention_time [1] | Ki [2] | Ki [3] | Structure (SMILES)
4.1 min |  |  | O=C(Cc1ccc(-c2ccccc2)cc1)n1cccn1
3.992 min |  |  | Cc1cnn(C(=O)NCc2ccc(Oc3ccccc3)cc2)c1
4.022 min |  |  | N#Cc1cnn(C(=O)NCc2ccc(Oc3ccccc3)cc2)c1
3.989 min |  |  | O=C(OCc1ccc(Oc2ccccc2)cc1)n1cccn1
3.899 min |  |  | Cc1cnn(C(=O)OCc2ccc(Oc3ccccc3)cc2)c1
3.92 min |  |  | N#Cc1cnn(C(=O)OCc2ccc(Oc3ccccc3)cc2)c1
3.896 min |  |  | O=C(NCc1ccc(OCc2ccccc2)cc1)n1cccn1
3.876 min |  |  | Cc1cnn(C(=O)NCc2ccc(OCc3ccccc3)cc2)c1
3.905 min |  |  | O=C(OCc1ccc(OCc2ccccc2)cc1)n1cccn1
3.912 min |  |  | N#Cc1cnn(C(=O)OCc2ccc(OCc3ccccc3)cc2)c1
3.895 min |  |  | O=C(Nc1ccc2ccccc2c1)n1cccn1
3.9 min |  |  | Cc1cnn(C(=O)Nc2ccc3ccccc3c2)c1
3.965 min |  |  | N#Cc1cnn(C(=O)Nc2ccc3ccccc3c2)c1
3.954 min |  |  | Cc1cnn(C(=O)Oc2ccc3ccccc3c2)c1
3.9 min |  |  | N#Cc1cnn(C(=O)Oc2ccc3ccccc3c2)c1
4.104 min |  |  | Cc1ccc(CNC(=O)n2cccn2)cc1
3.97 min |  |  | Cc1ccc(CNC(=O)n2cc(C#N)cn2)cc1
4.1 min |  |  | Cc1ccc(COC(=O)n2cccn2)cc1
3.988 min |  |  | Cc1ccc(COC(=O)n2cc(C#N)cn2)cc1
